Columns and labels:
[1] = Displacement of [3H]-DTG from sigma-2 receptor in Dunkin Hartley guinea pig brain membrane after 120 mins by liquid scintillation counting analysis in presence of (+)-SKF10047; design: species or system Cavia porcellus
[2] = Acute toxicity in po dosed Kun Ming mouse after 24 hrs; format: organism-based; conditions: in vivo
[3] = test system: Mus musculus; test: Antinociceptive activity in Kun Ming mouse pain model assessed as reduction in licking and biting time during phase-1 at 80 mg/kg, ip administered 15 mins prior to formalin challenge relative to vehicle-treated control; format: functional; conditions: route intraperitoneal
Outline: (§1)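 Kun Ming mice (20 ± 2.0 g), 10–12 per group, given vehicle (30% PEG 400) or drug ip at 10 mL/kg 15 min before intraplantar formalin. Time spent licking or biting the injected paw scored at 0–5 min (phase I) and 15–45 min (phase II). Effect (%) = (LTV − LTD)/LTV × 100.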

[4] = test system: Mus musculus; test: Antinociceptive activity in Kun Ming mouse pain model assessed as reduction in licking and biting time during phase-2 at 80 mg/kg, ip administered 15 mins prior to formalin challenge relative to vehicle-treated control; format: functional; conditions: route intraperitoneal; outline: as §1
[5] = test system: Mus musculus; test: Antinociceptive activity in ip dosed Kun Ming mouse pain model assessed as reduction in licking and biting time during phase-1 administered 15 mins prior to formalin challenge relative to vehicle-treated control; format: functional; outline: as §1
[6] = test system: Mus musculus; test: Antinociceptive activity in ip dosed Kun Ming mouse pain model assessed as reduction in licking and biting time during phase-2 administered 15 mins prior to formalin challenge relative to vehicle-treated control; format: functional; outline: as §1
[7] = test system: Rattus norvegicus; test: Antineuropathic pain activity in po dosed Sprague-Dawley rat chronic constriction injury model assessed as inhibition of mechanical allodynia measured on day 15 relative to sham-treated control; format: functional
Outline: (§2)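 Sprague-Dawley rats, sciatic nerve chronic constriction injury (four loose 4-0 silk ligatures, chloral hydrate anaesthesia); sham has nerve exposed without ligation. Model confirmed on day 14. Oral dosing in 0.5% methylcellulose, 10 mL/kg, twice daily on days 15–18. Read after first dose (day 15) and last dose (day 18). Von Frey withdrawal threshold and radiant-heat plantar withdrawal latency (30 s cutoff), each paw sampled four times and averaged; 10 rats/group.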

[8] = test system: Rattus norvegicus; test: Antineuropathic pain activity in po dosed Sprague-Dawley rat chronic constriction injury model assessed as inhibition of mechanical allodynia measured on day 18 by repeated dose treatment assay relative to sham-treated control; format: functional; outline: as §2
[9] = test system: Rattus norvegicus; test: Antineuropathic pain activity in po dosed Sprague-Dawley rat chronic constriction injury model assessed as inhibition of thermal hypersensitivity measured on day 18 by repeated dose treatment assay relative to sham-treated control; format: functional; outline: as §2
[10] = test system: Mus musculus; test: Toxicity in Kun Ming mouse at 20 to 80 mg/kg, ip measured after 30 to 120 mins by rotarod test; format: organism-based; design: route intraperitoneal; conditions: in vivo
Outline: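 Rotarod test in Kun Ming mice pretrained to stay 300 s at 10 rpm. Latency to fall from drum turning at 10 rpm measured 30, 60, 90 and 120 min after ip dosing; 8–10 mice per group.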

[11] = test system: Rattus norvegicus; test: Cmax in Sprague-Dawley rat at 16 mg/kg, iv by HPLC/MS/MS analysis; format: ADME, organism-based; design: dose 16 mg/kg, route intravenous; conditions: in vivo
Outline: (§3)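 Sprague-Dawley rats (250 ± 5.0 g), n = 8/group, dosed iv via lateral tail vein at 16 mg/kg in 100% saline or by oral gavage at 320 mg/kg as suspension in 0.5% methylcellulose. Serial tail-vein blood into heparinized tubes at 30 min, 1, 2, 3, 4, 5, 6, 7 and 24 h. Plasma treated by acetonitrile protein precipitation, then HPLC/MS on C18 column, 40 °C.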

[12] = test system: Rattus norvegicus; test: Cmax in Sprague-Dawley rat at 320 mg/kg, po by HPLC/MS/MS analysis; format: ADME, organism-based; design: dose 320 mg/kg, route oral; conditions: in vivo; outline: as §3
[13] = Half life in Sprague-Dawley rat at 320 mg/kg, po by HPLC/MS/MS analysis; format: ADME, organism-based; design: dose 320 mg/kg, route oral; conditions: in vivo; outline: as §3
[14] = AUC (0 to 24 hrs) in Sprague-Dawley rat at 320 mg/kg, po by HPLC/MS/MS analysis; format: ADME, organism-based; design: time < 24 hr, dose 320 mg/kg, route oral; conditions: plasma; outline: as §3
[15] = AUC (0 to infinity) in Sprague-Dawley rat at 320 mg/kg, po by HPLC/MS/MS analysis; format: ADME, organism-based; design: dose 320 mg/kg, route oral, time infinity; conditions: plasma; outline: as §3
[16] = Oral bioavailability in Sprague-Dawley rat at 320 mg/kg; format: ADME, organism-based; conditions: in vivo
[17] = target: 5-hydroxytryptamine receptor 2A (Rattus norvegicus) (UniProt P14842); test: Displacement of [3H]-ketanserin from rat cerebral cortex 5-HT2A receptor at 1 uM after 15 mins by liquid scintillation counting analysis; format: tissue-based
[18] = target: Sodium-dependent serotonin transporter (Rattus norvegicus) (UniProt P31652); test: Displacement of [3H]-paroxetine from rat cerebral cortex serotonin HT transporter at 1 uM after 10 mins by liquid scintillation counting analysis; format: tissue-based
[19] = target: Histamine H1 receptor (Cavia porcellus) (UniProt P31389); test: Displacement of [3H]-mepyramine from guinea pig cerebellum histamine H1 receptor at 1 uM after 60 mins by liquid scintillation counting analysis
[20] = target: Histamine H3 receptor (Rattus norvegicus) (UniProt Q9QYN8); test: Displacement of [3H]-N-alpha-methylhistamine from rat cerebral cortex histamine H3 receptor at 1 uM after 30 mins by liquid scintillation counting analysis; format: tissue-based
[21] = target: Adrenergic receptor alpha-1 (Rattus norvegicus) (UniProt P15823+P23944+P43140); test: Displacement of [3H]-prazosin from rat cerebral cortex adrenergic alpha-1 receptor at 1 uM after 60 mins by liquid scintillation counting analysis; format: tissue-based
[22] = target: Adrenergic receptor alpha-2 (Rattus norvegicus) (UniProt P22086+P19328+P22909); test: Displacement of [3H]-rauwolscine from rat cerebral cortex adrenergic alpha-2 receptor at 1 uM after 60 mins by liquid scintillation counting analysis; format: tissue-based
[23] = target: Glutamate NMDA receptor (Rattus norvegicus) (UniProt P35439+Q00959+Q00960+Q00961+Q62645+Q8VHN2+Q9R1M7); test: Displacement of [3H]-glycine from rat hippocampal membrane NMDA receptor at 1 uM after 30 mins by liquid scintillation counting analysis
[24] = target: Mu-type opioid receptor (Homo sapiens) (UniProt P35372); test: Displacement of [3H]-diprenorphine from human mu-opioid receptor at 1 uM after 150 mins by liquid scintillation counting analysis
[25] = target: Cannabinoid receptor 1 (Homo sapiens) (UniProt P21554); test: Displacement of [3H]-CP-55940 from human CB1 receptor expressed in CHO cells at 1 uM after 90 mins by liquid scintillation counting analysis; format: cell-based
[26] = target: Transient receptor potential cation channel subfamily V member 1 (Homo sapiens) (UniProt Q8NER1); test: Inhibition of from human TRPV-1 channel expressed in HEK293 cells at 1 uM after 5 mins by electrophysiological analysis; format: cell-based
[27] = Half life in Sprague-Dawley rat at 16 mg/kg, iv by HPLC/MS/MS analysis; conditions: in vivo
[28] = AUC (0 to 24 hrs) in Sprague-Dawley rat at 16 mg/kg, iv by HPLC/MS/MS analysis; conditions: plasma
[29] = AUC (0 to infinity) in Sprague-Dawley rat at 16 mg/kg, iv by HPLC/MS/MS analysis; conditions: plasma

Transient receptor potential cation channel subfamily V member 1 (Homo sapiens), sequence (Q8NER1 whole entry): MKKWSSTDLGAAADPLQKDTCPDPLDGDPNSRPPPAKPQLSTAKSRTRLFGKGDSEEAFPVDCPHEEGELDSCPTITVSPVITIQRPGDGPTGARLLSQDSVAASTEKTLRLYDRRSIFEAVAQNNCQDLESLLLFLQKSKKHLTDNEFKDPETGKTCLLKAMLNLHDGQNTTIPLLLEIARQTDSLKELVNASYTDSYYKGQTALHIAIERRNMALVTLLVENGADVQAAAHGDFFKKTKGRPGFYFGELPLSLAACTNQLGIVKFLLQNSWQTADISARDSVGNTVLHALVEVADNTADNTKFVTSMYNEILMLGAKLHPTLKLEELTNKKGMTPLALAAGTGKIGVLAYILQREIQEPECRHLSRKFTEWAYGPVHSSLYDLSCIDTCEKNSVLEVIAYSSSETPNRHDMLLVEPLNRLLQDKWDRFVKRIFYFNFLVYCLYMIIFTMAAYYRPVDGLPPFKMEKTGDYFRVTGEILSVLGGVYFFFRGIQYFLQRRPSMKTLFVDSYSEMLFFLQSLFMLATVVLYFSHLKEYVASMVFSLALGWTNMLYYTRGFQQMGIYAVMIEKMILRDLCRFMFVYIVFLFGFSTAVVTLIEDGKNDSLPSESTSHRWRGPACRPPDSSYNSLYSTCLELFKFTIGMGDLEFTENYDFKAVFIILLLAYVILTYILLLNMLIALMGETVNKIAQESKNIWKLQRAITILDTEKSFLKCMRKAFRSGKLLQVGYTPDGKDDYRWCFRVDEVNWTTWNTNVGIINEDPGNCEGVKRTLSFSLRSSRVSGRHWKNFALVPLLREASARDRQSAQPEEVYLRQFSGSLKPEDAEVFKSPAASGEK
Histamine H1 receptor (Cavia porcellus), sequence (P31389 whole entry): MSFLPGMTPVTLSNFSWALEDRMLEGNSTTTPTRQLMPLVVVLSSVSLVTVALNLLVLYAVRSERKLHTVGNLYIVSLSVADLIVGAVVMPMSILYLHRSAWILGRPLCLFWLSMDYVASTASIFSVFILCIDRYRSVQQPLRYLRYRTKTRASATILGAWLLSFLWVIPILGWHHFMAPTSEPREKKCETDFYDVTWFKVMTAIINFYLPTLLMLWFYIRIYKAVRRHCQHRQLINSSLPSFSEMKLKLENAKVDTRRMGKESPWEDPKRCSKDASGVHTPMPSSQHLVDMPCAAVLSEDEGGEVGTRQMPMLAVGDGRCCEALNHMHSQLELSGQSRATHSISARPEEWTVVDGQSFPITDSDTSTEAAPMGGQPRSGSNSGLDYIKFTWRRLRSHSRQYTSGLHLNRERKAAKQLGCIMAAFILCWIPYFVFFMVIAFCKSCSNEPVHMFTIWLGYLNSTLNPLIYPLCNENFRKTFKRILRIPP
Sodium-dependent serotonin transporter (Rattus norvegicus), sequence (P31652 whole entry): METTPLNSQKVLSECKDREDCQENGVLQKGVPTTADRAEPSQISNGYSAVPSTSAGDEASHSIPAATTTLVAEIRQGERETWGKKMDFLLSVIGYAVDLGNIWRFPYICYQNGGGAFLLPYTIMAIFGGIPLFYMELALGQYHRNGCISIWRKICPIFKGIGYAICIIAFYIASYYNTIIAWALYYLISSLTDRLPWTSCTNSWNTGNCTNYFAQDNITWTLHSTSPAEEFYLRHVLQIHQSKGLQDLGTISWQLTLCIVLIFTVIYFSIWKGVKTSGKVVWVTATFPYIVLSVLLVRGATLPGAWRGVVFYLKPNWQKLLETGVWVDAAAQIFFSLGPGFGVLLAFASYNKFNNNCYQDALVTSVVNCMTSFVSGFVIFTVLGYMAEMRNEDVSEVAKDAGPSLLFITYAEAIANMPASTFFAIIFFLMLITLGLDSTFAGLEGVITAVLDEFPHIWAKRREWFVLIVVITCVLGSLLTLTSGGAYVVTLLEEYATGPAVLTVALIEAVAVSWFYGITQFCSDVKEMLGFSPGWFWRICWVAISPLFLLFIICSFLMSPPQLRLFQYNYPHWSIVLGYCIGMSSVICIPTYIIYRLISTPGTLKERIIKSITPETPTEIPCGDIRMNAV
Mu-type opioid receptor (Homo sapiens), sequence (P35372 whole entry): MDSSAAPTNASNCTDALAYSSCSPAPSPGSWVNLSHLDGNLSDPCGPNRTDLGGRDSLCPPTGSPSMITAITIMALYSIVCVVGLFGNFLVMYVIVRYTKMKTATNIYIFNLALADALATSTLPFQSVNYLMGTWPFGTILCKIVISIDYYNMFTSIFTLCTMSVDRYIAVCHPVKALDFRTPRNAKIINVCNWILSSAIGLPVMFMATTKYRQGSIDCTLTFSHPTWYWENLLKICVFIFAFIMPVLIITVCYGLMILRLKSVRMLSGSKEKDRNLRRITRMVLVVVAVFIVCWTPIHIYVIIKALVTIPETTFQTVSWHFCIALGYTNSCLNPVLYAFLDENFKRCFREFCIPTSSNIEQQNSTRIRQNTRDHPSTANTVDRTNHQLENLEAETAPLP
5-hydroxytryptamine receptor 2A (Rattus norvegicus), sequence (P14842 whole entry): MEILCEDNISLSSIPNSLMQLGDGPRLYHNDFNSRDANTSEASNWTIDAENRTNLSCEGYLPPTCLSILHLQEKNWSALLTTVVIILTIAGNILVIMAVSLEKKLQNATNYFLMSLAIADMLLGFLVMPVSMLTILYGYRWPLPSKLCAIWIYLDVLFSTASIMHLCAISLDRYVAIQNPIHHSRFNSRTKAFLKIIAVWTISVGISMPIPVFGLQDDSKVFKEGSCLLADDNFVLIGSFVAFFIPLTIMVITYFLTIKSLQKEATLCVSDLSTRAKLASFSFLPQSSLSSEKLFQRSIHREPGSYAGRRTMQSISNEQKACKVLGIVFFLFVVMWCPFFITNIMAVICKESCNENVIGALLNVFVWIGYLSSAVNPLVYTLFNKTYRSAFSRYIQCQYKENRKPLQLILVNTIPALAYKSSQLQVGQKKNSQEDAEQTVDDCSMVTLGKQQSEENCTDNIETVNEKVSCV
Histamine H3 receptor (Rattus norvegicus), sequence (Q9QYN8 whole entry): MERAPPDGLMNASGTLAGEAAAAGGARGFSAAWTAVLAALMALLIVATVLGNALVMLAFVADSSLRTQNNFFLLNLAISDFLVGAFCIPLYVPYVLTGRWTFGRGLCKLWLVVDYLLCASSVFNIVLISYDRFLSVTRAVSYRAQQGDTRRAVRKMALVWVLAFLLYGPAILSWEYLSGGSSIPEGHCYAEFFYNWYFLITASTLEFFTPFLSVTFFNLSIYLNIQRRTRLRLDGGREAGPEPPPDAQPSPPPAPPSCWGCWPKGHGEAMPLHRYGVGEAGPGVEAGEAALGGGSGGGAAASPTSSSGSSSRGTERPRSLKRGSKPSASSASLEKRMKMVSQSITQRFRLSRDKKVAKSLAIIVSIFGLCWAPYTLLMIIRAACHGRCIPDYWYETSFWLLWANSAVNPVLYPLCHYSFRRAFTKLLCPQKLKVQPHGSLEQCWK
Cannabinoid receptor 1 (Homo sapiens), sequence (P21554 whole entry): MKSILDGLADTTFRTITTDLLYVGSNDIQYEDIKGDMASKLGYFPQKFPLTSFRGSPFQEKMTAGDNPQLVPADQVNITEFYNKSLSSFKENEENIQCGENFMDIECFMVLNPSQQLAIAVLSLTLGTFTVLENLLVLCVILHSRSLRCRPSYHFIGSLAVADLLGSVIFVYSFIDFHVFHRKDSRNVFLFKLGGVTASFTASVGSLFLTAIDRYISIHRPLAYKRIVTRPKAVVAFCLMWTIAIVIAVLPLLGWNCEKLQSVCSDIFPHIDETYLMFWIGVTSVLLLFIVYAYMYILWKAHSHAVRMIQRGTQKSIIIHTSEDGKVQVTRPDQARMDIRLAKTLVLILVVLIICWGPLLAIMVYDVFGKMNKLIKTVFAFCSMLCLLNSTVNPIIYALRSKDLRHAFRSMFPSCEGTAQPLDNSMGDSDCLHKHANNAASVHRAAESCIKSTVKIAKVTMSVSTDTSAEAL

Cc1nc(-c2ccc(Cl)cc2)nc(OCCCN2CCCCC2)c1Cl
Ki [1]: 1420 nM
LD50 at 24 h [2]: > 2000 mg/kg
Time [3]: 12.65 s
Time [4]: 37.41 s
Activity [5]: Dose-dependent effect
ED50 [5]: 48.4 mg/kg
Activity [6]: Dose-dependent effect
ED50 [6]: 42.1 mg/kg
inhibition [7]: Dose-dependent effect
ED50 ([7]; 360 h): 58.2 mg/kg
inhibition [8]: Dose-dependent effect
ED50 ([8]; 432 h): 61.8 mg/kg
inhibition [9]: Dose-dependent effect
ED50 ([9]; 432 h): 50.2 mg/kg
Activity [10]: Non-toxic
Cmax [11]: 7260 ng/mL
Cmax [12]: 17400 ng/mL
half-life [13]: 3.81 h
AUC(0-t) at 24 h [14]: 54700 ng·h/mL
AUC(0-inf) [15]: 55400 ng·h/mL
bioavailability [16]: 75.1%
inhibition [17]: < 50%
inhibition [18]: < 50%
inhibition [19]: < 50%
inhibition [20]: < 50%
inhibition [21]: < 50%
inhibition [22]: < 50%
inhibition [23]: < 50%
inhibition [24]: < 50%
inhibition [25]: < 50%
inhibition [26]: < 50%
half-life [27]: 10.6 h
AUC(0-t) at 24 h [28]: 3300 ng·h/mL
AUC(0-inf) [29]: 3690 ng·h/mL

Source: ChEMBL document CHEMBL3351343, “Synthesis and biological evaluation of novel sigma-1 receptor antagonists based on pyrimidine scaffold as agents for treating neuropathic pain” (J Med Chem, 2014)
